# Rev-erbA mod: modulators of Rev-erb alpha DNA binding, primary screen, biochemical, FITC-DNA, fluorescence polarization, uHTS; Nuclear receptor subfamily 1 group D member 1 (Homo sapiens), P20393; Rev-erbα–FITC-DNA binding, 90 min; hit rate 0.79% among 370,000; activity, % at 10 µM; AID 1259318, 2017;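 active means activity above about 14%, limit read from the data; passing the limit was not always enough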
# Target sequence (P20393 whole entry, looked up): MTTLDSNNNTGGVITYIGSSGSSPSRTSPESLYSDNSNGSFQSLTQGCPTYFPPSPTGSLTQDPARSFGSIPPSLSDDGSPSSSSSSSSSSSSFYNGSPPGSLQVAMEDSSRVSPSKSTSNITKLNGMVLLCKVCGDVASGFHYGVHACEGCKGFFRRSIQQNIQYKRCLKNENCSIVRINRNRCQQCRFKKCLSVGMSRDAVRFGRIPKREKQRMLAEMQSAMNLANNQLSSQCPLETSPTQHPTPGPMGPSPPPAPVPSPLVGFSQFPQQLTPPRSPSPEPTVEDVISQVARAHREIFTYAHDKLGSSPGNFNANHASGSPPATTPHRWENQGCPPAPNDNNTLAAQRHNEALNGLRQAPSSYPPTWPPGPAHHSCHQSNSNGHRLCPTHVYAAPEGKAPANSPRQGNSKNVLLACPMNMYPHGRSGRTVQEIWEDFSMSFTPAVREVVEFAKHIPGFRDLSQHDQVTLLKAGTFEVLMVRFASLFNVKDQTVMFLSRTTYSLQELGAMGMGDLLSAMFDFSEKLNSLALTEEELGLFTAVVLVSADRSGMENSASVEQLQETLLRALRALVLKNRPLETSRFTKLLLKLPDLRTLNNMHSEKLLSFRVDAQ
# NR2E3 ag-1: inhibitors of NR2E3-RetCOR corepressor binding, primary screen, NR2E3 agonist project, biochemical, TR-FRET, GST-NR2E3, biotin-RetCOR | Photoreceptor-specific nuclear receptor (Homo sapiens), Q9Y5X4 | 1536-well | inhibition of corepressor binding, % at 4.78 µM | hit rate 0.12% among 320,000;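 active means percent inhibition above the cutoff of mean plus 3 SD of all tested compounds, set per screening campaign, cut at about 20% in these data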
#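 Format: 1536-well format; test system: GST-NR2E3 and biotin-RetCOR proteins; read-out basis: percent inhibition of TR-FRET ratio; timing: 5 h incubation at 4 °C; detection: time-resolved FRET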
# rCAG RNA binder: binders of r(CAG) RNA repeats, primary screen, biochemical, fluorescence | r(CAG) RNA repeat, TO-PRO-1 dye displacement fluorescence | inhibition, % at 3 µM | hit rate 1.3% among 370,000;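 active means inhibition above the plate cutoff, the mean of all test compounds on that plate plus 3 SD, cut at about 35% in these data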;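 further: higher means more dye released from RNA so lower well fluorescence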
# PG9 binder: binders of HIV-1 gp120 antibody PG9, primary screen, biochemical, TR-FRET. HIV-1 gp120 / PG9 antibody interaction. TR-FRET gp120-PG9 antibody binding. inhibition, % at 6.7 µM. hit rate 0.43% among 360,000. AID 624416, 2012; in the data active means inhibition above about 8.5%
# NR2E3 ag-2: NR2E3 agonists in two-hybrid cells, primary screen, cell-based, luminescence, CHO-S, Gal4-NCOR/VP16-NR2E3. hit rate 0.35% among 360,000. Photoreceptor-specific nuclear receptor (Homo sapiens), Q9Y5X4. inhibition of corepressor binding, % at 3.98 µM. luciferase;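 active means inhibition above the mean of all tested compounds plus 3 SD, cut at about 70% in these data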;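 further: higher means lower luciferase signal from less NR2E3 corepressor binding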
# NR2E3 ag confirm: NR2E3 agonists, confirmation, biochemical, TR-FRET | shares compounds with NR2E3 ag-1 | cell-free NR2E3 corepressor release, 5 h | activation (reported as inhibition), % at 3.98 µM | hit rate 39% among 360; in the data active means activation above about 20%
# PPARg-NCOR2 ctr: agonists of PPARg-NCOR2 corepressor interaction, counter-screen for NR2E3 agonist project, biochemical, TR-FRET. shares compounds with NR2E3 ag-1. TR-FRET PPARg-NCOR2 coregulator interaction. inhibition, % at 3.98 µM. hit rate 45% among 360. AID 504787, 2011; in the data active means inhibition above about 20%
# A number is an active result; n = inactive; x = not tested or not shown. Sampled rows, rich in hits. Any-hit rate of the full collection: about 2.6%.
SMILES,Rev-erbA mod,NR2E3 ag-1,rCAG RNA binder,PG9 binder,NR2E3 ag-2,NR2E3 ag confirm,PPARg-NCOR2 ctr
O=C(O)c1ccc2c(c1)C(=O)/C(=C\c1ccco1)C2=O,n,38,n,n,n,n,26
COc1ccc2c(CC(=O)N3CCN(S(=O)(=O)c4ccc(F)cc4)CC3)coc2c1,n,n,n,n,n,x,x
C[C@@H]1CN([C@@H](C)CO)C(=O)c2ccccc2-c2ccccc2CO[C@@H]1CN(C)Cc1ccc(Cl)c(Cl)c1,n,x,n,n,x,x,x
N#CC1=C(N)SC(N)=C(C#N)C1c1ccoc1,x,36,x,x,x,23,27
CC1NC(=O)NC1CCCCCC(=O)NCCc1ccccc1 (stereo not given),n,69,n,n,n,75,70
O=C(CSc1nnc2ccc(-c3ccccn3)nn12)N1CCCC1,n,x,n,n,n,x,x
Cc1onc(-c2c(F)cccc2Cl)c1C(=O)Nc1ccc(S(=O)(=O)N2CCOCC2)cc1,n,x,n,n,n,x,x
C[C@@H]1NC(=O)N[C@@H]1CCCCCC(=O)O,n,76,n,n,n,77,72
Cc1cccc[n+]1C1C(c2ccccc2)C(C#N)=C(C(=C=[N-])C#N)NC1(O)C1CC1 (stereo not given),x,43,x,x,n,n,30
O=S1(=O)N[C@@H](Cc2ccccc2)COc2cc(N3CCOCC3)ccc21,n,x,n,n,x,x,x
COc1ccc(/C=N/NC(=O)C(=O)N2CCN(c3ccccc3OC)CC2)cc1,n,30,n,n,n,n,n
Cc1nc2ccc(C(=O)OCc3nnc(-c4ccccc4)o3)cc2nc1C,n,x,n,n,n,x,x
Cc1cccc(C)c1NC(=O)CCCCCC1NC(=O)NC1C (stereo not given),n,47,n,n,n,35,n
CCCC1=NN2C(=N)/C(=C\c3ccc(SCc4ccco4)o3)C(=O)N=C2S1,x,20,x,x,n,n,61
COc1cccc(C(=O)Nc2ccc3ccccc3c2)c1,n,30,n,n,n,n,n
CC1Cc2nc(SCC(=O)Nc3nccs3)n(C)c(=O)c2S1 (stereo not given),n,21,n,n,n,n,n
Cn1c2ccccc2c(=O)c2cc(C#Cc3ccccn3)ccc21,n,n,n,n,n,x,x
CCc1ccc(S(=O)(=O)/N=C2\C=CC(=O)c3ccccc32)cc1,x,n,x,x,x,x,x
COC(=O)c1c(NC(=S)Nc2cc(OC)c(Cl)cc2OC)sc2c1CCCCC2,n,20,n,n,n,n,n
O=C(/C=C/c1ccco1)NC(=S)Nc1ccc(C(=O)O)cc1,n,20,n,n,n,n,n
C=CCCC1CN(Cc2ccc(OC)cc2)S(=O)(=O)c2c(cccc2Sc2ccc(OC)c(OC)c2)O1 (stereo not given),n,x,n,n,x,x,x
O=C(NC1CCCC1)C(c1ccco1)N1CCN(c2c(Cl)cncc2Cl)CC1 (stereo not given),n,x,n,n,x,x,x
COC(=O)[C@@H](N[C@H](/C=C/c1ccccc1)[C@@H](O)Cc1ccccc1)C(C)C,n,x,n,n,x,x,x
O=C(Nc1ccc(F)cc1)OCCCN1C(=O)CCC12CCCCC2,n,x,n,x,x,x,x
Cn1nc(-c2ccc(Cl)cc2)nc2c(=O)n(C)c(=O)nc1-2,x,37,x,x,x,32,56
COc1ccc(CCN(C)C2CCCN(S(=O)(=O)c3ccccc3F)C2)cc1OC (stereo not given),n,x,n,n,n,x,x
CC(C)C[C@H]1CN([C@@H](Cc2ccccc2)CN2CCC[C@H]2CN2C(=O)C(=O)NC[C@@H]2Cc2ccccc2)C(=O)C(=O)N1CC1CCCCCC1,n,x,n,n,x,x,x
O=C(O)CCCCC1SCC2NC(=O)NC21 (stereo not given),n,38,n,n,n,n,25
COc1ccc(S(=O)(=O)N(C)CC(=O)N2CCC(C)CC2)cc1Cl,n,22,n,n,n,n,n

# From PubChem
